A word on the IC50: it is the concentration at which inhibition is half-maximal. In general, logD refers to the decadic logarithm of the distribution of all forms, ionised or not, between an organic phase and buffer at a given pH. By half-life is commonly meant how long it takes for the measured level to halve. The solubility is the dissolved amount per volume that the medium holds. Read a high solubility as much dissolved substance.

Structures are written as SMILES. In brackets after ≈: the same amount, converted by molar mass.

The target of data set [1] is Phosphatidylinositol 4,5-bisphosphate 3-kinase catalytic subunit beta isoform (Homo sapiens, UniProt P42338). The data set can be described thus: Inhibition of human recombinant His6-tagged PI3K p110beta expressed in baculovirus using DiC8-PI(4,5)P2 as substrate after 20 mins by AlphaScreen assay. The procedure, abridged: (§1)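 Values are the mean of at least two experiments. Experimental error was within 20% of the value.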
Sequence of Phosphatidylinositol 4,5-bisphosphate 3-kinase catalytic subunit beta isoform (P42338 whole entry, canonical isoform): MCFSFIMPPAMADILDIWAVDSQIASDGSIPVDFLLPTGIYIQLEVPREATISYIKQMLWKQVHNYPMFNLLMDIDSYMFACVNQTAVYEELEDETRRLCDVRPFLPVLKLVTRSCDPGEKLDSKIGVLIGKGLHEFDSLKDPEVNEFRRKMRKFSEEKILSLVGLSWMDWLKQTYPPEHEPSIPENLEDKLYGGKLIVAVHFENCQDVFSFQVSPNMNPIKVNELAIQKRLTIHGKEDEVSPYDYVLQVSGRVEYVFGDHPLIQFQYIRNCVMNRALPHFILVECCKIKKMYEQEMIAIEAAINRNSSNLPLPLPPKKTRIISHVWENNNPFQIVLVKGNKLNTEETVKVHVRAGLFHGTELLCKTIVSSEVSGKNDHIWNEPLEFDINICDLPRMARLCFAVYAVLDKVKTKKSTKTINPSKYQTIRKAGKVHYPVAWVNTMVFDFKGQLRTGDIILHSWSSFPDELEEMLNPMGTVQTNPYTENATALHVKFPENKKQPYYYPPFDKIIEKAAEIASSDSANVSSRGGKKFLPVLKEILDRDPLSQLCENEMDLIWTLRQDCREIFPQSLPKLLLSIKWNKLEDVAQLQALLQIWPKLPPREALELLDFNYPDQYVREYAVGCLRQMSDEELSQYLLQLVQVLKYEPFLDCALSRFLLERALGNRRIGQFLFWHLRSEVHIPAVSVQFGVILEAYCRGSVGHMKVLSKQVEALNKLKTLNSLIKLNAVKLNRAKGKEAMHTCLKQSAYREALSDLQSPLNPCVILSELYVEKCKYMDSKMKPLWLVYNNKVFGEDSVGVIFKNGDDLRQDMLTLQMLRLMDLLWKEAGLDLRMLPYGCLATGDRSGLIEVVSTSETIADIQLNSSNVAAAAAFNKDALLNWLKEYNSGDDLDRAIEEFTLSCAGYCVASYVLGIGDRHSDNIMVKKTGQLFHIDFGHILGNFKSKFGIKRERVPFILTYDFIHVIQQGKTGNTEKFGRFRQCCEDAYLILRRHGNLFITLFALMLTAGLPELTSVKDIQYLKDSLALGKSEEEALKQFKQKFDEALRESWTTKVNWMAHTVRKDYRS

Data set [2] can be described thus: Lipophilicity, log D of the compound by HPLC analysis at pH 7.4. The format is physicochemical. The note with it: buffer. The procedure, abridged:
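LogD was determined experimentally at pH 7.4 by an HPLC method.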

Data set [3] deals with Phosphatidylinositol 4,5-bisphosphate 3-kinase catalytic subunit alpha isoform (Homo sapiens, UniProt P42336). The data set can be described thus: Inhibition of human recombinant His6-tagged PI3K p110alpha expressed in baculovirus using DiC8-PI(4,5)P2 as substrate after 20 mins by AlphaScreen assay. In outline: as §1
Sequence of Phosphatidylinositol 4,5-bisphosphate 3-kinase catalytic subunit alpha isoform (P42336 whole entry, canonical isoform): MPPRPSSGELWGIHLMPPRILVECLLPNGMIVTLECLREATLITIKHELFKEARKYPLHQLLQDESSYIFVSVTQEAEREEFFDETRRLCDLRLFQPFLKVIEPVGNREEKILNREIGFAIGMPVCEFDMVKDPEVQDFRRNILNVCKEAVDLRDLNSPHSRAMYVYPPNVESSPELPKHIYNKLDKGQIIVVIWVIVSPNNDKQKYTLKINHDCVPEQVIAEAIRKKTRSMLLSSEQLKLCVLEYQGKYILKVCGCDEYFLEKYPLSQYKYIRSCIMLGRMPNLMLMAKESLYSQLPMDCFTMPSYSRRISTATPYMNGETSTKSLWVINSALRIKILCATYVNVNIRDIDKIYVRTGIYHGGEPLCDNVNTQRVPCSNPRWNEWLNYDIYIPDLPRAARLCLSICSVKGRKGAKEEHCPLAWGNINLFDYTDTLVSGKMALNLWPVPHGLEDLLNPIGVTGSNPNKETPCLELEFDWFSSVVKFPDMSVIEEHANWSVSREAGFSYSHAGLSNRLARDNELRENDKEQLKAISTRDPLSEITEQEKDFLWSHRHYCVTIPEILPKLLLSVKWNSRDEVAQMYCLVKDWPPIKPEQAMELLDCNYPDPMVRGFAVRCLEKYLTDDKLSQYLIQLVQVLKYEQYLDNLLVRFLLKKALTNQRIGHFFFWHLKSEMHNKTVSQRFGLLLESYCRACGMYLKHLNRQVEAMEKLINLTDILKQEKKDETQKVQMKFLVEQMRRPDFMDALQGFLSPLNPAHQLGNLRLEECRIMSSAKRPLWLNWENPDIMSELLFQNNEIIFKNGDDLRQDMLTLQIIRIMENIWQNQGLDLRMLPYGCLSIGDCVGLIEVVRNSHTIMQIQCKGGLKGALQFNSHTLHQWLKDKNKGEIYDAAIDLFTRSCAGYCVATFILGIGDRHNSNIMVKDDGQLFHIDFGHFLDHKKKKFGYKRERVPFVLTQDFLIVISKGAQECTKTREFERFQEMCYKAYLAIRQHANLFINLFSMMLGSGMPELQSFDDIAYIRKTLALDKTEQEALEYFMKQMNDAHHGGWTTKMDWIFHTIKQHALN
Another data set relates to Liver microsomes. In words: Drug metabolism in human liver microsomes assessed as reactive glutathione adduct formation ratio after 30 mins relative to clozapine. The format is ADME, Microsome. The note with it: 0.5 h. In outline:
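Human liver microsomes at 1 mg/mL were incubated for 30 min in the presence of glutathione. The read-out was the ratio of reactive metabolite formation.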
In general terms: Microsomes from liver hold many membrane-bound enzymes, among them those of drug oxidation.

Data set [4] concerns the target T1, Phosphatidylinositol 4,5-bisphosphate 3-kinase catalytic subunit delta isoform (Homo sapiens, UniProt O00329).
T1 sequence (O00329 whole entry): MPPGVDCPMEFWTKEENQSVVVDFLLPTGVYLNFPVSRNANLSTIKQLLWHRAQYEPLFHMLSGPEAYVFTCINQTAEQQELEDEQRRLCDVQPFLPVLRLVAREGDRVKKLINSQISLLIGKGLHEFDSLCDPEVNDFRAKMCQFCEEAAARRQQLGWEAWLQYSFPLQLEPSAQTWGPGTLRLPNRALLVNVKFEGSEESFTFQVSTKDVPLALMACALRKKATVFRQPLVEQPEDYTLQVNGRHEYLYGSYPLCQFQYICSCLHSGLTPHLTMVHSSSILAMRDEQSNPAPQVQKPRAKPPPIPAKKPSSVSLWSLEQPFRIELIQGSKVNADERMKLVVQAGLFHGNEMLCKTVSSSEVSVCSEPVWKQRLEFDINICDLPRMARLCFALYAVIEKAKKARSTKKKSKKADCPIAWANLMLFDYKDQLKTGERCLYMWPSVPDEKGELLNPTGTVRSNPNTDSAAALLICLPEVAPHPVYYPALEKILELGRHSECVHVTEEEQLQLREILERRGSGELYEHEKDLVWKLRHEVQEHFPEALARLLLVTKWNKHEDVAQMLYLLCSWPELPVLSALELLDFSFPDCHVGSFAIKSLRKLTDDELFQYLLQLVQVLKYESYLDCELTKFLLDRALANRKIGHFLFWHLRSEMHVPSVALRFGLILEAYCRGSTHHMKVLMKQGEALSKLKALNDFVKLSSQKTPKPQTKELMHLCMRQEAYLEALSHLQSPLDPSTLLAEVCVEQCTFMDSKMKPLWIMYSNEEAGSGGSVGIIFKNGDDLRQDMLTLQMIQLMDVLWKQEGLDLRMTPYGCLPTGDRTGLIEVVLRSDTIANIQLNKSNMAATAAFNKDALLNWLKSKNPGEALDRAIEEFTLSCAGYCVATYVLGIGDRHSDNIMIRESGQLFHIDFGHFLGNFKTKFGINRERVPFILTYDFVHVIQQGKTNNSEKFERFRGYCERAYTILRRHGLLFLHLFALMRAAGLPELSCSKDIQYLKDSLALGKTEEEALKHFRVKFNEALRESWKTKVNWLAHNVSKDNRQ
In words: Inhibition of PI3K p110delta.

The nature of data set [5]: Half life in human liver microsomes after 30 mins. The format is ADME, Microsome. In outline: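 Half-life was measured after a 30 min incubation with human liver microsomes at 0.5 mg/mL.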
A short description of data set [6]: Solubility of the compound in DMSO/HBSS at pH 7.4. The data set is classed as physicochemical. In outline:
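Solubility was measured from DMSO into HBSS at pH 7.4.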

Data set [7] concerns the target Phosphatidylinositol 4,5-bisphosphate 3-kinase catalytic subunit gamma isoform (Homo sapiens, UniProt P48736). In words: Inhibition of PI3K p110gamma.

Sequence of Phosphatidylinositol 4,5-bisphosphate 3-kinase catalytic subunit gamma isoform (P48736 whole entry, canonical isoform): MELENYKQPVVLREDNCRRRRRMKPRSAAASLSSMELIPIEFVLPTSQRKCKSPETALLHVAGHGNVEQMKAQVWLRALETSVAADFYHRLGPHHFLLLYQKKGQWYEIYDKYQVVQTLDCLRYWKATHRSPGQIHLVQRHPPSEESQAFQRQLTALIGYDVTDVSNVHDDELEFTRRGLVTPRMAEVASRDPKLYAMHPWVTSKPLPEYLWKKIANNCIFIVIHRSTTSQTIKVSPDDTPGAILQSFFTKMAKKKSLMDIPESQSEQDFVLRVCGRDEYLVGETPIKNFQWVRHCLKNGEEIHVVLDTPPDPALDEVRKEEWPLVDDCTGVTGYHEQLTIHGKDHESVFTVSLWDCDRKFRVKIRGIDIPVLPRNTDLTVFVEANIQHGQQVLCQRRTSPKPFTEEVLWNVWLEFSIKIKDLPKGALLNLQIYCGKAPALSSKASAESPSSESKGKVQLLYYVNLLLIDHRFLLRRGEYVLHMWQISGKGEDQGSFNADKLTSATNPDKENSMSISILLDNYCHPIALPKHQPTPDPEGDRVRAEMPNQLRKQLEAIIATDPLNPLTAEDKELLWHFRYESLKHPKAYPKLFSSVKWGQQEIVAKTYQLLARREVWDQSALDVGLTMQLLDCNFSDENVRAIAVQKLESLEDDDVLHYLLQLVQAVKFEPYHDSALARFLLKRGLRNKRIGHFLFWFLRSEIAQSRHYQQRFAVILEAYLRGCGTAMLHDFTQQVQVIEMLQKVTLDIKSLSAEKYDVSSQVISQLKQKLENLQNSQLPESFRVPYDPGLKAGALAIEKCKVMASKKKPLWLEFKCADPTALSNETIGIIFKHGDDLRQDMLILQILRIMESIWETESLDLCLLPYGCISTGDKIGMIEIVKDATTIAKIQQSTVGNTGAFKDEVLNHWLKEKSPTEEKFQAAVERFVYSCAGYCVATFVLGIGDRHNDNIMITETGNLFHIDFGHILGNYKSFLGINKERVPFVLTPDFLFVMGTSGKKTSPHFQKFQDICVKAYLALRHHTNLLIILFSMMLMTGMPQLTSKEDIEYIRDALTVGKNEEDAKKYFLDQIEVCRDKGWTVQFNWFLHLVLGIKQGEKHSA

As to `Cc1cc(N2CCOCC2)nc(NCc2ccccc2)n1`, the IC50 in data set [1] amounted to 130 µM.

In data set [2], `Cc1cc(C(C)Nc2ccccc2)c2nc(N3CCOCC3)cc(=O)n2c1` (stereo not given) showed a logD of 3.6. In addition, the IC50 in data set [3] was 5.7 µM.

`O=c1cc(N2CCOCC2)nc(NCc2ccccc2)[nH]1` yielded a logD in data set [2] of 1.2. The IC50 in data set [3] was 12.2 µM; in data set [1] it was 1.9 µM.

With `O=c1nc(N2CCOCC2)cc(NCc2ccccc2)[nH]1`, the logD in data set [2] is 0.5. For the same compound, the IC50 in data set [3] is more than 83.3 µM; in data set [1], 29 µM.

With `O=c1cc(NCc2ccccc2)nc(N2CCOCC2)[nH]1`, in data set [2], the logD stood at 1.1. Moreover, the IC50 in data set [3] is 283 µM; in data set [1] it was 63 µM.

`O=c1cc(NCc2ccccc2)[nH]c(N2CCOCC2)c1` returned a logD in data set [2] of 1.8. Further, the IC50 in data set [3] came out at 142 µM; in data set [1], 34 µM.

Consider `NC(=O)c1cc(N2CCOCC2)nc(NCc2ccccc2)n1`, for which the IC50 in data set [1] is 2.5 µM.

In the case of `CNC(=O)c1cc(N2CCOCC2)nc(NCc2ccccc2)n1`, in data set [1], the IC50 worked out at 23 µM.

With `CN(C)C(=O)c1cc(N2CCOCC2)nc(NCc2ccccc2)n1`, the IC50 in data set [1] came to 25 µM.

Consider `Nc1nc(NCc2ccccc2)cc(N2CCOCC2)n1`, for which the IC50 is more than 83.3 µM in data set [3] and 110 µM in data set [1].

Take `N#Cc1nc(NCc2ccccc2)cc(N2CCOCC2)n1`: the IC50 in data set [3] came out at 41.4 µM; in data set [1], 1.6 µM.

For `NCc1nc(NCc2ccccc2)cc(N2CCOCC2)n1`, the results for the IC50 in data set [3] and in data set [1] were more than 83.3 µM and 87 µM, respectively.

On to `c1ccc(CNc2cc(N3CCOCC3)ncn2)cc1`, for which the IC50 in data set [3] is more than 83.3 µM; in data set [1] it was 36 µM.

With `COC(=O)c1cc(NCc2ccccc2)nc(N2CCOCC2)c1`, the IC50 in data set [3] was determined as 240 µM; in data set [1], 32 µM.

Regarding `OCc1cc(NCc2ccccc2)nc(N2CCOCC2)c1`, the results for the IC50 in data set [3] and in data set [1] were 119 µM and 43 µM, respectively.

Regarding `O=c1cc(N2CCOCC2)nc(NCc2cccc3ccccc23)[nH]1`, in the data set on Liver microsomes, the Ratio is 0.21. The same compound showed a logD in data set [2] of 2.4. In addition, the IC50 is 4.3 µM in data set [3], 0.14 µM in data set [4], 0.093 µM in data set [1] and 18.5 µM in data set [7]. The half-life in data set [5] was 41 min. This compound also came in with a solubility in data set [6] of 4.5 µM (≈ 1.51 µg/mL).

With `O=c1cc(N2CCOCC2)nc(NCc2cccc(Cl)c2Cl)[nH]1`, the IC50 came out at 3 µM in data set [3] and 0.084 µM in data set [1].

With `O=c1cc(N2CCOCC2)nc(NCc2cccc(Cl)c2)[nH]1`, the IC50 in data set [3] is 7.9 µM; in data set [1] it was 0.47 µM.

With `O=c1cc(N2CCOCC2)nc(NCc2ccccc2Cl)[nH]1`, the IC50 is 4.88 µM in data set [3] and 0.57 µM in data set [1].

In the case of `O=c1cc(N2CCOCC2)nc(NCc2cc(Cl)ccc2Cl)[nH]1`, the figures for the IC50 in data set [3] and in data set [1] were 4.52 µM and 1.4 µM, respectively.

For `O=c1cc(N2CCOCC2)nc(NCc2c(Cl)cccc2Cl)[nH]1`, the IC50 stood at 3.38 µM in data set [3] and 1.5 µM in data set [1].

As to `O=c1nc(N2CCOCC2)cc(NCc2cccc3ccccc23)[nH]1`, the Ratio with Liver microsomes worked out at 0. This compound registered a logD in data set [2] of 1.5. Also, the IC50 in data set [3] was more than 83.3 µM; in data set [1], 2.6 µM. The half-life in data set [5] was more than 115 min. This compound also registered a solubility in data set [6] of more than 100 µM.

With `O=c1nc(N2CCOCC2)cc(NCc2cccc(Cl)c2Cl)[nH]1`, the IC50 in data set [3] worked out at 100 µM; in data set [1], 1.5 µM.

As for `C[C@H](Nc1cc(N2CCOCC2)nc(=O)[nH]1)c1cccc2ccccc12`, the figures for the IC50 in data set [3] and in data set [1] were 52.8 µM and 10 µM, respectively.

Regarding `C[C@@H](Nc1cc(N2CCOCC2)nc(=O)[nH]1)c1cccc2ccccc12`, the IC50 in data set [3] turned out to be 146 µM; in data set [1], 36 µM.
